According to ChEMBL document CHEMBL1125595 (1991):
In brackets after ≈: the same amount, converted by molar mass.

What was measured:
MRC5 = assay: Antiviral activity determined by plaque reduction assay of HCMV (AD-169) in MRC-5 cells; assay type: functional; conditions: Homo sapiens, read-out: ID50 (the source's name)
How it was run: (§1)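 Plaque reduction assay: HSV strains in Vero cells and HCMV in MRC-5 cells. ID50 is the dose giving a 50% fall in plaque numbers relative to untreated controls.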

Vero [1] = assay: Antiviral activity determined by plaque reduction assay of HSV-2 (G) in vero cells; assay type: functional; conditions: Chlorocebus sabaeus, read-out: ID50 (the source's name); how it was run: as §1
Vero [2] = assay: Anticellular activity was determined by cell proliferation assay in vero cells.; conditions: Chlorocebus sabaeus, read-out: ID50 (the source's name)
Vero [3] = assay: Antiviral activity determined by plaque reduction assay of HSV-1 (BWS) in vero cells; assay type: functional; conditions: Chlorocebus sabaeus, read-out: ID50 (the source's name); how it was run: as §1
Mus musculus [4] = assay: Compound tested for its effect on mean survival time in mice against HSV-1(BWS) at a dose of 100 mg/kg.; assay type: functional
How it was run: (§2)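 Female Swiss-Webster mice of about 20 g were infected intraperitoneally with 5 × 10^4 PFU HSV-1 (BWS). Compound was given intraperitoneally twice daily for 5 consecutive days, starting 3 h postinfection. A saline placebo group served as control. Deaths were recorded for 21 days, and survivors and mean survival time in days were taken at the day-21 endpoint.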

Mus musculus [5] = assay: Compound tested for its effect on mean survival time in mice against HSV-1(BWS) at a dose of 300 mg/kg.; assay type: functional; how it was run: as §2
Mus musculus [6] = assay: Antiviral activity in terms of percentage survival at a dose of 100 mg/kg after intraperitoneal inoculation of HSV-1(BWS) in mice (9/10); assay type: functional; conditions: ip; how it was run: as §2
Mus musculus [7] = assay: Antiviral activity in terms of percentage survival at a dose of 300 mg/kg after intraperitoneal inoculation of HSV-1(BWS) in mice (10/10); assay type: functional; conditions: ip; how it was run: as §2
Mus musculus [8] = assay: Antiviral activity in terms of percentage survival at a dose of 300 mg/kg after intraperitoneal inoculation of HSV-1(BWS) in mice (6/7); assay type: functional; conditions: ip; how it was run: as §2
Mus musculus [9] = assay: Antiviral activity in terms of percentage survival at a dose of 100 mg/kg after intraperitoneal inoculation of HSV-1(BWS) in mice (7/10); assay type: functional; conditions: ip; how it was run: as §2

Structure (SMILES)	IC50 (MRC5)	IC50 (Vero [1])	IC50 (Vero [2])	IC50 (Vero [3])	MST (Mus musculus [4])	MST (Mus musculus [5])	survival at 100 mg/kg (Mus musculus [6])	survival at 300 mg/kg (Mus musculus [7])	survival at 300 mg/kg (Mus musculus [8])	survival at 100 mg/kg (Mus musculus [9])
N.Nc1ncnc2c1ncn2CC(CO)CCP(=O)(O)O (configuration not stated)	> 100 µg/mL	> 100 µg/mL	> 100 µg/mL	–	–	–	–	–	–	–
N.Nc1ccn(CC(CO)CCP(=O)(O)O)c(=O)n1 (configuration not stated)	> 100 µg/mL	> 100 µg/mL	> 100 µg/mL	–	–	–	–	–	–	–
CC(OCn1cnc2c(O)nc(N)nc21)OCP(=O)(O)O (configuration not stated)	> 100 µg/mL	> 100 µg/mL	> 100 µg/mL	> 100 µg/mL	–	–	–	–	–	–
Cc1cn(COCOCP(=O)([O-])[O-])c(=O)[nH]c1=O.[Na+].[Na+]	> 100 µg/mL	> 100 µg/mL	> 100 µg/mL	> 100 µg/mL	–	–	–	–	–	–
Nc1nc(O)c2ncn(COC(CO)OCP(=O)([O-])[O-])c2n1.[Na+].[Na+] (configuration not stated)	0.9 µg/mL	8.2 µg/mL	> 100 µg/mL	3.3 µg/mL	–	–	–	–	–	–
Nc1ccn(COCOCP(=O)([O-])[O-])c(=O)n1.[Na+].[Na+]	> 100 µg/mL	> 100 µg/mL	> 100 µg/mL	> 100 µg/mL	–	–	–	–	–	–
Nc1nc(O)c2ncn(COCOCP(=O)([O-])[O-])c2n1.[Na+].[Na+]	5 µg/mL	11 µg/mL	> 100 µg/mL	2.6 µg/mL	20.4 days	21 days	90%	100%	–	–
Nc1ncnc2c1ncn2COCOCP(=O)([O-])[O-].[Na+].[Na+]	> 100 µg/mL	> 100 µg/mL	> 100 µg/mL	> 100 µg/mL	–	–	–	–	–	–
COC(CO)OCn1cnc2c(O)nc(N)nc21 (configuration not stated)	> 100 µg/mL	> 100 µg/mL	> 100 µg/mL	> 100 µg/mL	–	–	–	–	–	–
N.Nc1nc(O)c2ncn(CC(CO)CCP(=O)(O)O)c2n1 (configuration not stated)	> 100 µg/mL	> 100 µg/mL	> 100 µg/mL	–	–	–	–	–	–	–
Nc1nc2c(ncn2COCCO)c(=O)[nH]1 [ACYCLOVIR]	38.4 µg/mL (≈ 171 µM)	2.4 µg/mL (≈ 10.7 µM)	> 100 µg/mL	0.5 µg/mL (≈ 2.22 µM)	–	20 days	–	–	86%	70%
Nc1nc2c(ncn2CCOCP(=O)(O)O)c(=O)[nH]1 [GS-438]	0.04 µg/mL (≈ 0.138 µM)	0.69 µg/mL (≈ 2.39 µM)	5 µg/mL (≈ 17.3 µM)	0.08 µg/mL (≈ 0.277 µM)	–	–	–	–	–	–
